# Measured values: ChEMBL document CHEMBL4699593, “Identification of 2,4-Disubstituted Imidazopyridines as Hemozoin Formation Inhibitors with Fast-Killing Kinetics and In Vivo Efficacy in the Plasmodium falciparum NSG Mouse Model” (J Med Chem, 2020)
# Active and inactive are the calls of the source. No cut-off for these calls is given here.
# Experiments:
# Plasmodium falciparum [1] = experiment: Antimalarial activity against asexual blood stage Plasmodium falciparum assessed as reduction in parasitemia by measuring lag time at 10 times IC50; type: functional
# [2] = Drug recovery in mouse urine by LC-MS/MS analysis; type: ADME, tissue-based; settings: in vivo
# [3] = Terminal half life in Balb/C mouse at 2 mg/kg, iv by LC-MS/MS analysis; type: ADME, organism-based; settings: in vivo, read-out: beta t1/2 (converted)
# Summary of the method: (§1)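 Healthy Balb/c mice were given the compound i.v. or orally. Parameters come from non-compartmental analysis: AUC from 0 h to t_last, blood clearance, volume at steady state, terminal half-life, Tmax. Oral bioavailability F is derived from the i.v. and p.o. data.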
# hERG = experiment: Selectivity index, ratio of IC50 for inhibition of human ERG by patch clamp method to IC50 for antiplasmodial activity against multidrug-sensitive asexual blood stage Plasmodium falciparum NF54; type: toxicity; settings: read-out: Ratio IC50
# [4] = Tmax in Plasmodium falciparum 3D70087/N9 infected NSG mouse at 1.5 mg/kg, po by LC-MS/MS analysis; type: ADME, organism-based; settings: in vivo
# Summary of the method: (§2)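 P. falciparum-infected NSG mice received escalating single oral doses of 1.5, 5, 15, 50 and 100 mg/kg.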
# Plasmodium berghei = experiment: Antiplasmodial activity against luciferase-expressing Plasmodium berghei sporozoites liver stage infected in human HepG2 cells expressing GFP-CD81 fusion protein incubated for 48 hrs by luciferase reporter gene based bioluminescence assay; type: functional, organism-based; settings: HepG2, 48 h
# Summary of the method: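 Liver-stage activity was measured in vitro with rodent P. berghei sporozoites. Values are the mean of 3 technical replicates from the luciferase assay; individual values varied less than 2×.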
# [5] = AUC (0 to 24 hrs) in Plasmodium falciparum 3D70087/N9 infected NSG mouse at 50 mg/kg, po by LC-MS/MS analysis; type: ADME, organism-based; set-up: time < 24 hr, route oral, dose 50 mg/kg; settings: in vivo
# Summary of the method: (§3)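 Oral (PO) dosing of NSG (NODscidIL2Rγnull) mice infected with P. falciparum. Cmax and AUC0–24 are taken from the infected-mouse PK analysis and are also expressed divided by dose.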
# [6] = Selectivity index, ratio of CC50 for cytotoxicity against CHO cells assessed as reduction in cell viability to IC50 for antiplasmodial activity against multidrug-sensitive Plasmodium falciparum NF54 assessed as reduction in parasite growth; type: toxicity, cell-based; settings: hamster, read-out: Ratio CC50/IC50
# [7] = Drug metabolism in mouse blood assessed as N-demethylation by LC-MS/MS analysis; type: ADME, tissue-based
# Hemozoin = experiment: Inhibition of beta-hematin formation assessed as reduction in hemozoin formation incubated for 5 hrs by NP40 detergent-mediated assay
# Summary of the method: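 Synthetic hemozoin (β-hematin) formation is driven by the detergent Nonidet P-40. Pyridine is then added to detect unreacted hematin. IC50 is derived from this read-out.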
# [8] = Dose normalized Cmax in Plasmodium falciparum 3D70087/N9 infected NSG mouse at 100 mg/kg, po by LC-MS/MS analysis; type: ADME, organism-based; settings: in vivo; summary of the method: as §3
# [9] = Lipophilicity, log D of compound at pH 7.4; type: physicochemical; settings: buffer
# [10] = Cmax in Plasmodium falciparum 3D70087/N9 infected NSG mouse at 15 mg/kg, po by LC-MS/MS analysis; type: ADME, organism-based; set-up: route oral, dose 15 mg/kg; settings: in vivo; summary of the method: as §3
# [11] = Aqueous solubility of compound in phosphate buffer saline at pH 6.5 incubated for 20 hrs under shaking condition by shake-flask method based HPLC-DAD analysis; type: physicochemical; settings: phosphate buffered saline
# Summary of the method: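 Equilibrium aqueous solubility was measured at pH 6.5 using a miniaturized shake-flask method.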
# [12] = Dose normalized Cmax in Plasmodium falciparum 3D70087/N9 infected NSG mouse at 5 mg/kg, po by LC-MS/MS analysis; type: ADME, organism-based; settings: in vivo; summary of the method: as §2
# [13] = Cmax in Plasmodium falciparum 3D70087/N9 infected NSG mouse at 50 mg/kg, po by LC-MS/MS analysis; type: ADME, organism-based; set-up: route oral, dose 50 mg/kg; settings: in vivo; summary of the method: as §3
# CHO = experiment: Cytotoxicity against CHO cells assessed as reduction in cell viability by MTT assay; type: cell-based, Cricetulus griseus; settings: chinese hamster
# Summary of the method: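 Cytotoxicity was measured in Chinese hamster ovary (CHO) cells and reported as CC50. The selectivity index is CC50 divided by NF54 IC50.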
# [14] = Dose normalized Cmax in Plasmodium falciparum 3D70087/N9 infected NSG mouse at 15 mg/kg, po by LC-MS/MS analysis; type: ADME, organism-based; settings: in vivo; summary of the method: as §3
# [15] = biological target: Voltage-gated inwardly rectifying potassium channel KCNH2 (Homo sapiens, UniProt Q12809); experiment: Inhibition of human ERG by patch clamp method
# Plasmodium falciparum [16] = experiment: Antiplasmodial activity against early ring-stage synchronized Plasmodium falciparum assessed as decrease in hemozoin formation after 32 hrs by Giemsa-staining based haemocytometric counting method; type: functional, organism-based
# [17] = AUC (0 to 24 hrs) in Plasmodium falciparum 3D70087/N9 infected NSG mouse at 15 mg/kg, po by LC-MS/MS analysis; type: ADME, organism-based; set-up: time < 24 hr, route oral, dose 15 mg/kg; settings: in vivo; summary of the method: as §3
# [18] = Dose normalized AUC (0 to 24 hrs) in Plasmodium falciparum 3D70087/N9 infected NSG mouse at 50 mg/kg, po by LC-MS/MS analysis; type: ADME, organism-based; settings: in vivo; summary of the method: as §3
# Plasmodium falciparum [19] = experiment: Antiplasmodial activity against early ring-stage synchronized Plasmodium falciparum assessed as increase in free heme after 32 hrs by Giemsa-staining based haemocytometric counting method; type: functional, organism-based
# Summary of the method: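 Whole-parasite cell fractionation assay run as a dose response. Free heme and hemozoin were measured intracellularly across increasing compound concentrations.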
# [20] = Cmax in Balb/C mouse at 20 mg/kg, po by LC-MS/MS analysis; type: ADME, organism-based; set-up: route oral, dose 20 mg/kg; settings: in vivo
# Summary of the method: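 Healthy Balb/c mice dosed i.v. or orally. Parameters come from non-compartmental analysis of compound concentration over time. […] Clearance is blood clearance (CL_b).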
# [21] = Tmax in Balb/C mouse at 20 mg/kg, po by LC-MS/MS analysis; type: ADME, organism-based; settings: in vivo; summary of the method: as §1
# [22] = Terminal half life in Balb/C mouse at 20 mg/kg, po by LC-MS/MS analysis; type: ADME, organism-based; settings: in vivo, read-out: beta t1/2 (converted); summary of the method: as §1
# [23] = AUC (0 to 24 hrs) in Plasmodium falciparum 3D70087/N9 infected NSG mouse at 1.5 mg/kg, po by LC-MS/MS analysis; type: ADME, organism-based; set-up: time < 24 hr, route oral, dose 1.5 mg/kg; settings: in vivo; summary of the method: as §3
# [24] = Dose normalized Cmax in Plasmodium falciparum 3D70087/N9 infected NSG mouse at 1.5 mg/kg, po by LC-MS/MS analysis; type: ADME, organism-based; settings: in vivo; summary of the method: as §3
# Plasmodium falciparum [25] = experiment: Antiplasmodial activity against early stage (I to III) Plasmodium falciparum NF54 gametocytes at 5 uM incubated for 48 hrs under hypoxia condition by luciferase reporter gene assay relative to control; type: functional
# [26] = Dose normalized AUC (0 to 24 hrs) in Plasmodium falciparum 3D70087/N9 infected NSG mouse at 100 mg/kg, po by LC-MS/MS analysis; type: ADME, organism-based; settings: in vivo; summary of the method: as §3
# [27] = AUC (0 to 24 hrs) in Plasmodium falciparum 3D70087/N9 infected NSG mouse at 100 mg/kg, po by LC-MS/MS analysis; type: ADME, organism-based; set-up: time < 24 hr, route oral, dose 100 mg/kg; settings: in vivo; summary of the method: as §3
# [28] = Drug metabolism in mouse blood assessed as oxidation and glucuronidation by LC-MS/MS analysis; type: ADME, tissue-based
# Plasmodium falciparum [29] = experiment: Antimalarial activity against asexual schizont stage of Plasmodium falciparum NF54 measured after 24 hrs by [3H]hypoxanthine incorporation assay; type: functional, organism-based
# Summary of the method: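 Tested on a synchronized asexual blood-stage culture of P. falciparum, with IC50 determined separately for the ring and the schizont stage.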
# [30] = Tmax in Plasmodium falciparum 3D70087/N9 infected NSG mouse at 100 mg/kg, po by LC-MS/MS analysis; type: ADME, organism-based; settings: in vivo; summary of the method: as §2
# Plasmodium falciparum [31] = experiment: Antimalarial activity against asexual blood stage Plasmodium falciparum assessed as reduction in parasitemia by measuring log parasite reduction ratio at 10 times IC50; type: functional
# Sequence of Voltage-gated inwardly rectifying potassium channel KCNH2 (Q12809 whole entry): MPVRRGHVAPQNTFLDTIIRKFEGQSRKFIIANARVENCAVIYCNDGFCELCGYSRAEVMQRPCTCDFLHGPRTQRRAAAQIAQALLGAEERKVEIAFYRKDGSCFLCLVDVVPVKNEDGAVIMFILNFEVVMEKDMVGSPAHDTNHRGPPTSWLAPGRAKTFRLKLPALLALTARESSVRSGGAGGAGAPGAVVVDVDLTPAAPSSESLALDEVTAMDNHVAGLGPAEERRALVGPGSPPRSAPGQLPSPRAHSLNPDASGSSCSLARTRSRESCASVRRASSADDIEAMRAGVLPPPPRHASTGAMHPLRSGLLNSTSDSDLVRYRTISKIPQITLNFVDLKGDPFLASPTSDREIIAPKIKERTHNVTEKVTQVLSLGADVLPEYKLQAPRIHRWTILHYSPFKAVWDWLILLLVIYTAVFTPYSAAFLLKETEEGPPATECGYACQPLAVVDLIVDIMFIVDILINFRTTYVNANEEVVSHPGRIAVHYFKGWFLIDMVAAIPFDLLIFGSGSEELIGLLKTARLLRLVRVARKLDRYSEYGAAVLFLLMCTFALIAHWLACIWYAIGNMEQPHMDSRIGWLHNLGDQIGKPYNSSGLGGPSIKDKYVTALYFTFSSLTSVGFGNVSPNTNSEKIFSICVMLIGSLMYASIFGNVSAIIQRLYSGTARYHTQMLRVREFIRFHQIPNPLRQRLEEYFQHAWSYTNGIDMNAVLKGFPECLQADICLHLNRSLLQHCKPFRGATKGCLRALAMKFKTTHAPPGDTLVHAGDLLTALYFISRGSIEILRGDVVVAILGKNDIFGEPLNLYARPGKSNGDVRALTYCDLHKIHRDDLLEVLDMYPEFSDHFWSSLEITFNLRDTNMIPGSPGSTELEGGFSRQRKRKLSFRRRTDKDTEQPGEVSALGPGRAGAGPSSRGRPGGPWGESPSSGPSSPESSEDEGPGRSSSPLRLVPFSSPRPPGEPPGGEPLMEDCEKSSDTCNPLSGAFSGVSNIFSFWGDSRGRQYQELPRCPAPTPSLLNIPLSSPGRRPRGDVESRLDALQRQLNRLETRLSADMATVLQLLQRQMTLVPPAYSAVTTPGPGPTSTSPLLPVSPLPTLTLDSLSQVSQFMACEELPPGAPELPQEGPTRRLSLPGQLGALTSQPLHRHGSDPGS
smiles,measurement,setting,value
CN1CCN(CC2CCN(c3nccc4[nH]c(-c5cc(F)cc(F)c5)nc34)CC2)CC1,Time,Plasmodium falciparum [1],0 h
same,Drug recovery,[2],Active
same,half-life,[3],23.1 h
same,selectivity ratio,hERG,> 1300
same,Tmax,[4],1.5 h
same,IC50,Plasmodium berghei,14 µM
same,AUC,[5],2856 µM·min
same,selectivity ratio,[6],1040
same,Drug metabolism,[7],Metabolite_Detected
same,IC50,Hemozoin,24 µM
same,Cmax/dose,[8],0.07 µM·kg/mg
same,logD,[9],2.6
same,Cmax,[10],810 nM
same,solubility thermodynamic at 20 h,[11],200 µM
same,Cmax/dose,[12],0.03 µM·kg/mg
same,Cmax,[13],2840 nM
same,CC50,CHO,23 µM
same,Cmax/dose,[14],0.05 µM·kg/mg
same,IC50,[15],> 30 µM
same,Activity,Plasmodium falciparum [16],Active
same,AUC,[17],969 µM·min
same,AUC/dose,[18],57 µM·kg·min/mg
same,Activity,Plasmodium falciparum [19],inactive
same,Cmax,[20],1500 nM
same,Tmax,[21],1.7 h
same,half-life,[22],32.7 h
same,AUC,[23],46 µM·min
same,Cmax/dose,[24],0.03 µM·kg/mg
same,inhibition at 5 µM,Plasmodium falciparum [25],< 50%
same,AUC/dose,[26],51 µM·kg·min/mg
same,AUC,[27],5142 µM·min
same,Drug metabolism,[28],Metabolite_Detected
same,IC50,Plasmodium falciparum [29],0.06 µM
same,Tmax,[30],1 h
same,Ratio,Plasmodium falciparum [31],4.9
